In ChEMBL document CHEMBL2412965, “Macrocyclic biphenyl tetraoxazoles: synthesis, evaluation as G-quadruplex stabilizers and cytotoxic activity” (Bioorg Med Chem, 2013):

Experiments:
[1] = Cytotoxicity against wild type human KB-3-1 cells after 4 days by MTT assay; format: functional, cell-based; settings: KB 3-1, 96 h
Method in brief: (§1)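 Cells were grown in suspension in RPMI with 10% heat-inactivated FBS, 2 mM L-glutamine, penicillin and streptomycin at 37 °C, 5% CO2. Drug exposure was continuous for 4 days across a concentration range, with a drug-free control. IC50 came from at least two experiments in six replicate wells.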

Salmonidae [2] = assay: Binding affinity to salmon testes duplex DNA assessed as thermal transition temperature at 15 uM preincubated for 5 mins at 90 degC followed by cooling at room temperature measured after 4 hrs by UV spectrophotometric analysis in presence of 150 mM K+ (reference value: 86.1 degC)
Method in brief: (§2)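 Salmon testes duplex DNA melting with ligand at 15 μM in 1 cm quartz cells. Buffer was 10 mM potassium phosphate, pH 7.5, with KCl added to give 50 mM K+ (32 mM KCl) or 150 mM K+ (132 mM KCl). Absorbance was read at 260 nm, temperature raised in 0.5 °C increments with 1 min equilibration and 5 s averaging. Ttran was taken from the first-derivative maximum.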

Homo sapiens [3] = species on record: Homo sapiens; assay: Binding affinity to human d(TTAGGG)4 assessed as thermal transition temperature at 20 uM preincubated for 5 mins at 90 degC followed by cooling at room temperature measured after 4 hrs by UV spectrophotometric analysis in presence of 150 mM K+ (reference value: 63.1 degC)
Method in brief: (§3)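 UV melting of human telomeric d(TTAGGG)4 at 5 μM strand (120 μM nucleotide), with ligand at 20 μM. Before use, DNA was heated 5 min at 90 °C and cooled slowly to room temperature over 4 h. Buffer was 10 mM potassium phosphate, pH 7.5, with KCl added to give 50 mM K+ (32 mM KCl) or 150 mM K+ (132 mM KCl). Absorbance was read at 295 nm in 0.5 °C steps with 1 min equilibration. Ttran was taken from the first-derivative minimum.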

Homo sapiens [4] = species on record: Homo sapiens; assay: Binding affinity to human d(TTAGGG)4 assessed as thermal transition temperature at 20 uM preincubated for 5 mins at 90 degC followed by cooling at room temperature measured after 4 hrs by UV spectrophotometric analysis in presence of 50 mM K+ (reference value: 55.3 degC); method in brief: as §3
[5] = Cytotoxicity against human KBV1 cells overexpressing MDR1 after 4 days by MTT assay; format: functional, cell-based; settings: KB-V1, 96 h; method in brief: as §1
[6] = Cytotoxicity against human RPMI8402 cells after 4 days by MTT assay; format: functional, cell-based; settings: RPMI 8402, 96 h
[7] = Cytotoxicity against human KBH5.0 cells overexpressing BCRP after 4 days by MTT assay; format: functional, cell-based; settings: KBH5.0 cell, 96 h; method in brief: as §1
Salmonidae [8] = assay: Binding affinity to salmon testes duplex DNA assessed as thermal transition temperature at 15 uM preincubated for 5 mins at 90 degC followed by cooling at room temperature measured after 4 hrs by UV spectrophotometric analysis in presence of 50 mM K+ (reference value: 78.2 degC); method in brief: as §2
Mus musculus = assay: Toxicity in athymic nude NCr mouse xenografted with human MDA-MB-435 cells administered as ip for 3 times per week for 4 weeks measured 2 times per week during compound administration; format: organism-based; settings: in vivo, 672 h
MDA-MB-435 = assay: Antitumor activity against human MDA-MB-435 cells xenografted in athymic nude NCr mouse assessed as tumor growth inhibition at 14 to 31 mg/kg, ip administered 3 times per week for 3 weeks followed by 42 mg/kg, ip dose for 3 times per week for last 10 days measured 2 times per week during compound administration relative to control; format: functional

SMILES | IC50 [1] | T (Salmonidae [2]) | T (Homo sapiens [3]) | T (Homo sapiens [4]) | IC50 [5] | IC50 [6] | IC50 [7] | T (Salmonidae [8]) | Activity (Mus musculus) | T/C (MDA-MB-435)
NCC[C@@H]1NC(=O)c2coc(n2)-c2coc(n2)-c2cccc(c2)-c2cccc(c2)-c2nc(co2)-c2nc(co2)CNC1=O | 4 µM | 87.1 °C | 77.7 °C | 68.2 °C | > 10 µM | 7 µM | > 10 µM | 81.1 °C | – | –
O=C1CNC(=O)c2coc(n2)-c2coc(n2)-c2cccc(c2)-c2cccc(c2)-c2nc(co2)-c2nc(co2)CN1 | 2.3 µM | 86.7 °C | 67.3 °C | 60.1 °C | > 10 µM | 2.5 µM | > 10 µM | 78.2 °C | – | –
CN(C)CC[C@@H]1NC(=O)c2coc(n2)-c2coc(n2)-c2cccc(c2)-c2cccc(c2)-c2nc(co2)-c2nc(co2)CNC1=O | 3.5 µM | 86.7 °C | 73.7 °C | 63.7 °C | > 10 µM | 6.5 µM | > 10 µM | 79.1 °C | – | –
CN(C)CCc1cc2cc(c1)CNC(=O)c1coc(n1)-c1coc(n1)-c1cccc(n1)-c1nc(co1)-c1nc(co1)C(=O)NC2 | 0.04 µM | 86.8 °C | 91.2 °C | 91.2 °C | > 10 µM | 0.18 µM | > 10 µM | 78.7 °C | – | –
O=C1N[C@@H](Cc2ccccc2)C(=O)NCc2coc(n2)-c2coc(n2)-c2cccc(c2)-c2cccc(c2)-c2nc(co2)-c2nc1co2 | > 10 µM | 85.7 °C | 64.7 °C | 58.1 °C | > 10 µM | > 10 µM | > 10 µM | 77.2 °C | – | –
CC(C)[C@@H]1NC(=O)c2coc(n2)-c2coc(n2)-c2cccc(c2)-c2cccc(c2)-c2nc(co2)-c2nc(co2)CNC1=O | 5 µM | 86.2 °C | 67.2 °C | 61.7 °C | 6.5 µM | – | 10 µM | 78.2 °C | – | –
CC(C)[C@@H]1NC(=O)c2coc(n2)-c2coc(n2)-c2coc(n2)C/C=C/c2coc(n2)-c2coc(n2)-c2coc1n2 | – | 86.2 °C | 93.2 °C | 92.2 °C | 3.3 µM | 0.03 µM | 0.04 µM | 78.2 °C | – | –
CC(C)(C)OC(=O)NCC[C@@H]1NC(=O)c2coc(n2)-c2coc(n2)-c2cccc(c2)-c2cccc(c2)-c2nc(co2)-c2nc(co2)CNC1=O | > 10 µM | 86.5 °C | 64.2 °C | 57.7 °C | > 10 µM | 3.5 µM | 6 µM | 78.3 °C | – | –
CC(C)[C@@H]1NC(=O)c2coc(n2)-c2coc(n2)-c2coc(n2)[C@H](CCN(C)C)NC(=O)c2coc(n2)-c2coc(n2)-c2coc1n2 | – | 86.7 °C | 92.2 °C | 92.7 °C | 5 µM | 0.07 µM | 0.03 µM | 78.2 °C | <= 45 mg kg-1 | 21.6%
CC(C)[C@@H]1NC(=O)c2coc(n2)-c2coc(n2)-c2coc(n2)[C@H](C(C)C)NC(=O)c2coc(n2)-c2coc(n2)-c2coc1n2 [HEXAOXAZOLE DIVALINE] | 0.3 µM | – | – | – | > 10 µM | 0.41 µM | 0.5 µM | – | – | –
